These results are taken from ChEMBL document CHEMBL3112415, “Novel hybrid selenosulfonamides as potent antileishmanial agents” (Eur J Med Chem, 2014).

Data set [1] in a line: Selectivity index, ratio of IC50 for human THP1 cells to IC50 for axenic amastigote stage of Leishmania infantum. It is filed as toxicity, cell-based, THP-1. Conditions: read-out: Ratio IC50. The gist of the method:
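SI computed as THP-1 IC50 (24 h PI-exclusion flow cytometry) divided by IC50 against L. infantum amastigotes.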

Data set [2] relates to Leishmania infantum. Description: Leishmanicidal activity against axenic amastigote stage of Leishmania infantum after 24 hrs by propidium iodide staining-based flow cytometric analysis. It is filed as functional, organism-based. The gist of the method:
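Axenic amastigotes maintained at pH 5.4, 37 °C in medium with citric acid, sodium bicarbonate, MES, hemin and gentamicin; miltefosine and edelfosine as standards; at least three independent experiments; IC50 values.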
(In general: Flow cytometry measures light scatter and fluorescence of single cells or particles in a stream.)

The test system of a further data set is THP-1. Description: Cytotoxicity against human THP1 cells after 24 hrs by propidium iodide staining-based flow cytometric analysis. In kind it is cell-based. Conditions: THP-1, 24 h. Summed up:
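THP-1 cells grown in RPMI-1640 with 10% heat-inactivated FCS, 1 mM HEPES, 2 mM glutamine, 1 mM pyruvate, pH 7.2, 37 °C, 5% CO2; treated in log phase at 4 × 10⁵ cells/mL for 24 h at 37 °C, 5% CO2. Viability by flow cytometry with propidium iodide exclusion; IC50 reported.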

Data set [3] deals with Leishmania infantum. Description: Leishmanicidal activity against amastigote stage of Leishmania infantum expressing GFP infected in human THP1 cells after 48 hrs by flow cytometric analysis. In kind it is functional, organism-based. Conditions: THP-1, 48 h. Summed up:
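THP-1 cells seeded at 120.000 cells/mL, differentiated to macrophages for 24 h with 10 ng/mL PMA in RPMI-1640, then infected with 1.2 × 10⁶ eGFP-expressing amastigotes per well; free parasites removed after 4 h. After 48 h drug treatment, cells washed with PBS, detached with TrypLE, and infection rate read by flow cytometry.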

A value given as a limit tells only on which side of the number the result lay.

`O=[N+]([O-])c1ccc(S(=O)(=O)Nc2ccc([Se][Se]c3ccc(NS(=O)(=O)c4ccc([N+](=O)[O-])cc4)cc3)cc2)cc1`: the selectivity ratio in data set [1] came to 4.6. In addition, the half-inhibitory concentration (IC50) came to 3.74 µM in the data set with Leishmania infantum [2] and 17.1 µM in the data set on THP-1.
For `O=S(=O)(Nc1ccc([Se][Se]c2ccc(NS(=O)(=O)c3ccc(-c4ccccc4)cc3)cc2)cc1)c1ccc(-c2ccccc2)cc1`, in that order: > 2, 13.8 µM and > 25 µM.
Take `N#Cc1ccc(S(=O)(=O)Nc2ccc([Se][Se]c3ccc(NS(=O)(=O)c4ccc(C#N)cc4)cc3)cc2)cc1`: the selectivity ratio in data set [1] was 2. Further, the IC50 in the data set with Leishmania infantum [2] is 1.76 µM; in the data set on THP-1, 3.6 µM.
`O=S(=O)(Nc1ccc([Se][Se]c2ccc(NS(=O)(=O)c3cccs3)cc2)cc1)c1cccs1`: in data set [1], the selectivity ratio worked out at 5.6. For the same compound, the IC50 with Leishmania infantum [2] came to 1.54 µM; in the data set on THP-1 it was 8.6 µM.
Regarding `O=S(=O)(Nc1ccc([Se][Se]c2ccc(NS(=O)(=O)c3cccc4cccnc34)cc2)cc1)c1cccc2cccnc12`, the values for the concentration for half-maximal inhibition (IC50) with Leishmania infantum [3], with Leishmania infantum [2] and with THP-1 were 6.2 µM, 0.83 µM and > 25 µM, respectively. The selectivity ratio in data set [1] was > 30.
On to `O=S(=O)(Nc1ccc([Se][Se]c2ccc(NS(=O)(=O)c3ccccc3Cl)cc2)cc1)c1ccccc1Cl`, for which, in data set [1], the selectivity ratio worked out at 15. Besides, the IC50 is 1.17 µM with Leishmania infantum [2] and 17.4 µM in the data set on THP-1.
Regarding `CCCCCCCCCCCCCCCCOP(=O)([O-])OCC[N+](C)(C)C` [MILTEFOSINE], in data set [1], the selectivity ratio worked out at 7.
As for `CCCCCCCCCCCCCCCCCCOCC(COP(=O)([O-])OCC[N+](C)(C)C)OC` (stereo not given) [EDELFOSINE], the figures for the IC50 with Leishmania infantum [3] and in the data set on THP-1 were 3.1 µM and 4.9 µM, respectively. Besides, the selectivity ratio in data set [1] is 6.
For the compound `O=S(=O)(Nc1ccc([Se][Se]c2ccc(NS(=O)(=O)c3ccc(C(F)(F)F)cc3)cc2)cc1)c1ccc(C(F)(F)F)cc1`, in data set [1], the selectivity ratio was 9.5. Further, the values for the IC50 with Leishmania infantum [2] and in the data set on THP-1 were 2.01 µM and 19.1 µM, respectively.
Take `COc1ccc(S(=O)(=O)Nc2ccc([Se][Se]c3ccc(NS(=O)(=O)c4ccc(OC)cc4)cc3)cc2)cc1`: in data set [1], the selectivity ratio is 14. In addition, the IC50 in the data set on Leishmania infantum [2] was 1.3 µM; in the data set on THP-1, 18.1 µM.
Regarding `O=S(=O)(Nc1ccc([Se][Se]c2ccc(NS(=O)(=O)c3ccc4ccccc4c3)cc2)cc1)c1ccc2ccccc2c1`, the selectivity ratio in data set [1] was > 4.4. Besides, the concentration for half-maximal inhibition (IC50) in the data set on Leishmania infantum [2] is 5.65 µM; in the data set on THP-1 it was > 25 µM.
As for `O=S(=O)(Nc1ccc([Se][Se]c2ccc(NS(=O)(=O)c3ccccc3F)cc2)cc1)c1ccccc1F`, in data set [1], the selectivity ratio worked out at 10.7. Further, the values for the IC50 in the data set on Leishmania infantum [2] and in the data set with THP-1 were 1.66 µM and 17.8 µM, respectively.
For `O=S(=O)(Nc1ccc([Se][Se]c2ccc(NS(=O)(=O)c3ccc(Cl)cc3)cc2)cc1)c1ccc(Cl)cc1`, in that order: > 7, 3.63 µM and > 25 µM.
The matching figures for `Cn1ccnc1S(=O)(=O)Nc1ccc([Se][Se]c2ccc(NS(=O)(=O)c3nccn3C)cc2)cc1`: 4, 1.05 µM and 4.4 µM.
`O=S(=O)(Nc1ccc([Se][Se]c2ccc(NS(=O)(=O)c3ccc(Br)cc3)cc2)cc1)c1ccc(Br)cc1`: the selectivity ratio in data set [1] turned out to be 2. In addition, the IC50 in the data set with Leishmania infantum [2] was 2.8 µM; in the data set on THP-1, 5.2 µM.
In the case of `O=S(=O)(Nc1ccc([Se][Se]c2ccc(NS(=O)(=O)c3ccccc3)cc2)cc1)c1ccccc1`, in data set [1], the selectivity ratio came out at 7.3. In addition, the IC50 is 1.64 µM in the data set on Leishmania infantum [2] and 11.9 µM in the data set on THP-1.
In the case of `Cc1ccc(S(=O)(=O)Nc2ccc([Se][Se]c3ccc(NS(=O)(=O)c4ccc(C)cc4)cc3)cc2)cc1`, the IC50 was 4.1 µM in the data set on Leishmania infantum [3], 1.4 µM in the data set on Leishmania infantum [2] and > 25 µM in the data set on THP-1. Also, the selectivity ratio in data set [1] is > 18.
The matching figures for `O=S(=O)(Nc1ccc([Se][Se]c2ccc(NS(=O)(=O)c3ccc(F)cc3)cc2)cc1)c1ccc(F)cc1`: 2.8 µM, 1.47 µM, > 25 µM and > 17.

A word on the IC50: it is the concentration at which inhibition is half-maximal. A low value points to greater potency.
